A selection: hits, their analogues and other compounds. The true share with any hit is near 3.7%.
KCNK9 inh: blocks the human KCNK9 two-pore domain potassium channel | AID 488922 | HEK293 KCNK9, FluxOR thallium flux fluorescence; active compounds read low | 310,000 compounds, 1.2% hits | B-score at 10 µM;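 active means ratio B-score over 3 SD below the library mean, with starting fluorescence within 5 SD of its mean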;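 further: negative B-score means less thallium flux so channel inhibition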
Target sequence (Q9NPC2 whole entry, looked up, the tested form may be a part): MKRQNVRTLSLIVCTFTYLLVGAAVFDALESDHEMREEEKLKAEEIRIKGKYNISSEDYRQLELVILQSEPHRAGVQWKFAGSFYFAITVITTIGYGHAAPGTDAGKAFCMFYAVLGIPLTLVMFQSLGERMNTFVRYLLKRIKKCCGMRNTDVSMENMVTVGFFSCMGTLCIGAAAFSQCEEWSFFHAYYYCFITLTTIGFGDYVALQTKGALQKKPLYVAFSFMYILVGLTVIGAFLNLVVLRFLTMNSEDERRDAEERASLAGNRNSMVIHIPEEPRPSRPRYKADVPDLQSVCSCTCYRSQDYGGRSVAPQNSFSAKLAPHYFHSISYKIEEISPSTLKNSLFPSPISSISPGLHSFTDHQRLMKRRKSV
Kir21 inh: blocks the mouse Kir2.1 inward-rectifier potassium channel; P35561; HEK293-Kir2.1, FluxOR thallium flux fluorescence; active compounds read low; B-score at 10 µM; 310,000 compounds, 0.85% hits;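 active means fluorescence ratio B-score at or below minus 3 SD of library scores, with starting-brightness B-score within 2 SD, cut at about -4.2 in these data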;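 further: channel flux triggered by added potassium and thallium sulfate stimulus; B-score of peak minus minimum fluorescence over baseline after thallium stimulus; more negative B-score means stronger Kir2.1 block with less thallium influx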
KCNK3 inh: human KCNK3 channel inhibition, primary screen. 340,000 compounds, 0.84% hits. B-score at 10 µM. O14649. CHO-KCNK3 thallium flux, FluxOR fluorescence; active compounds read low;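 active means B-score under library mean minus 4 SD, starting fluorescence ratio at most library mean plus 5 SD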;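 further: more negative B-score means stronger inhibition of thallium flux through KCNK3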
hERG protect: compounds protecting human hERG from proarrhythmic drug block; Q12809; 310,000 compounds, 0.51% hits; CHO-hERG, FluxOR thallium flux, dofetilide IC70 present; activation (rescue from dofetilide block), less the hit threshold, % at 10 µM;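 active means activation above the mean of controls blocked by dofetilide plus 5 SD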;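 further: thallium influx through hERG after potassium depolarization seen as dye fluorescence rise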
KCNQ1 act: potentiators or activators of human KCNQ1 potassium channel; P51787; CHO-K1 KCNQ1, thallium flux FluxOR fluorescence; active compounds read high; B-score at 10 µM; 310,000 compounds, 0.35% hits; AID 2648;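 active means fluorescence ratio B-score, a plate-corrected score, at least three library SD, with initial intensity B-score within 5 SD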
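Material: CHO-K1 cells stably expressing KCNQ1. Medium: assay buffer for compound exposure, DMSO matched across wells. Reagent: K+/Tl+ depolarizing stimulus. Compound dosing: single-concentration screen. Times: 37 °C overnight plating, 90-min dark dye load, 20-min compound pretreatment. Technique: FluxOR Tl+ flux fluorescence.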
KCNQ1 inh: blocks the human KCNQ1 potassium channel; CHO-K1 KCNQ1, FluxOR thallium flux fluorescence; active compounds read high; B-score at 10 µM; 310,000 compounds, 1.3% hits;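 active means compounds whose thallium flux B-score, printed positive for inhibition, exceeds three library SD while starting fluorescence stays within three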;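 further: channel opened by potassium depolarization with thallium stimulus after 20 min compound exposure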
KCNK9 block conf: confirmation of human KCNK9 potassium channel inhibitors. HEK293 KCNK9 cells, FluxOR thallium flux fluorescence. inhibition, % at 10 µM. 4,900 compounds, 43% hits. shares compounds with KCNK9 inh;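 active means thallium signal inhibited by more than 5 SD of the compound-free buffer control wells, on both duplicate plates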;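 further: 0% = assay buffer control wells without compound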
Kir2-1 spec: selectivity of KCNK9 modulators against mouse Kir2.1; inhibition, % at 10 µM; shares compounds with KCNK9 inh; Kir2.1 cells, FluxOR thallium flux fluorescence; 4,900 compounds, 4% hits; AID 492993;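 active means thallium signal drop more than 5 SD beyond the mean of the no-compound control wells, seen in both duplicate plates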;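 further: signal is fluorescence rise after thallium addition divided by baseline fluorescence; plate controls were assay buffer only for no effect and full block by chlorpromazine control for full effect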
HEK293 Tl ctr: non-induced cell nonspecific activity of KCNK9 modulators; AID 492997; shares compounds with KCNK9 inh; non-induced KCNK9-HEK293, FluxOR thallium flux; inhibition, % at 10 µM; 4,900 compounds, 40% hits;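 active means thallium signal drop beyond 5 SD of the untreated control mean, on both duplicate plates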;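 further: plate controls were buffer only IC0 wells for no effect and SID17386958 at its maximal inhibitory level for full effect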
Numbers without * were called inactive; i = inactive; · = no result given.

SMILES | KCNK9 inh | Kir21 inh | KCNK3 inh | hERG protect | KCNQ1 act | KCNQ1 inh | KCNK9 block conf | Kir2-1 spec | HEK293 Tl ctr
O=C(NCC(c1ccco1)N1CCOCC1)C1CCCCC1 (stereo not drawn) | i | 2.4 | i | -5 | i | i | · | · | ·
COc1ccc(N(C)C(=O)c2cn(CC(C)C)c(=O)c3cc(OC)c(OC)cc23)cc1 | i | -1 | i | -14 | i | i | · | · | ·
Cc1ccc(C)c(C(=O)OCC(=O)N(C)c2ccccc2)c1 | i | -1.2 | i | -6 | i | i | i | i | i
CCCCn1c(N)c(N(Cc2ccccc2OC)C(=O)c2ccc([N+](=O)[O-])s2)c(=O)[nH]c1=O | i | -0.35 | i | -13 | i | i | · | · | ·
CC(C)(C)OC(=O)NCCCCCc1nnc(SCc2ccccc2)o1 | i | -4.1 | i | -7 | i | i | · | · | ·
CC(=O)c1cccc(CN2CCCC(N3CCN(c4ccccc4F)CC3)C2)c1 (stereo not drawn) | i | 2.6 | i | -4 | i | i | i | i | i
COc1cccc(C2CC(=O)N3CN(c4cccc(Cl)c4C)CSC3=C2C#N)c1OC (stereo not drawn) | i | -0.07 | i | -12 | i | i | i | i | i
CSc1nnc(Cc2sc(-c3ccccc3)nc2-c2ccccc2)o1 | -8.1* | 0.11 | i | -8 | i | i | i | i | 25%*
COC(=O)C(C)NC(=O)C12CC3CC(C1)CC(c1ccc(C)cc1)(C3)C2 (stereo not drawn) | i | 0.16 | i | -4 | i | i | i | i | i
Cc1cc(=O)oc2c(C)c3occc3cc12 | i | -0.16 | i | -3 | i | i | · | · | ·
CCOc1ccc(NC(=O)COc2ccc(OC)cc2)cc1 | i | -1.3 | i | -8 | i | i | · | · | ·
CC(C)Cn1c(-c2ccccc2)nc2ccccc2c1=O | i | -3.5 | i | -10 | i | i | · | · | ·
O=C(NCCN1C(=O)S/C(=C\c2ccc(OC(F)F)cc2)C1=O)C1=COCCO1 | i | 0.12 | i | -9 | i | i | i | i | i
CCC(=O)Nc1ccc(C2=Nn3c(nnc3C(C)C)SC2)cc1 | i | -1 | i | -4 | i | i | · | · | ·
Cc1ccc(OCc2cccc(S(=O)(=O)N(C)C)c2)c([N+](=O)[O-])n1 | i | -2.7 | i | -7 | i | i | · | · | ·
CCCCN(C(=O)c1oc2ccc(OCC)cc2c1C)c1c(N)n(CC(C)C)c(=O)[nH]c1=O | i | 0.04 | i | -11 | i | i | · | · | ·
Cc1c(NC(=S)NC(=O)c2sc3ccccc3c2Cl)cccc1C(=O)O | i | 0.82 | i | 0 | i | i | · | · | ·
CCN(CC)c1ccc(/C=N/N2CCN(Cc3ccc(C)cc3)CC2)c(O)c1 | i | -1.9 | i | -5 | i | i | i | i | i
Fc1ccc(Cn2c(SCc3ccc(F)c(F)c3)nnc2C(F)(F)F)cc1 | -9* | -0.31 | i | -18 | i | i | 29%* | i | 38%*
COc1ccc(OCc2cc(C(=O)N3CCCC(O)C3)no2)c2ccccc12 (stereo not drawn) | i | 0.02 | i | -11 | i | i | · | · | ·
COc1ccc(C)cc1NC(=S)NC12CN3CN(CN(C3)C1)C2 | i | -0.19 | · | 0 | i | i | · | · | ·
Cc1cc(C(=O)OCC(=O)N2CC(C)OC(C)C2)c(C)n1-c1ccccc1 (stereo not drawn) | · | · | i | · | · | · | · | · | ·
CC(CCc1ccccc1)NC(=O)C1CCCN(C(=O)c2cc3sccc3n2C)C1 (stereo not drawn) | i | 0.35 | i | 0 | i | i | · | · | ·
CCN(CC(=O)Nc1ccc(NC(C)=O)cc1)C(=O)c1ccc(=O)n(C)n1 | · | · | i | · | · | · | · | · | ·
COc1cc(CNc2ccccc2)c([N+](=O)[O-])cc1OC | i | -0.02 | i | -10 | i | i | · | · | ·
SMILES | KCNK9 inh | Kir21 inh | KCNK3 inh | hERG protect | KCNQ1 act | KCNQ1 inh | KCNK9 block conf | Kir2-1 spec | HEK293 Tl ctr
O=C(Nc1ccccc1C(=O)O)c1cc(S(=O)(=O)N2CCOCC2)c(Br)s1 | i | -0.24 | i | -12 | i | i | · | · | ·
CN(C(=S)Nc1ccc(Oc2ccccc2)cc1)C1CCCCC1 | i | 0.15 | i | -7 | i | i | i | i | i
Cc1ccc(NCc2nnc(SCc3ccc(C#N)cc3)n2Cc2ccco2)c(C)c1 | -19* | 0.34 | i | -15 | i | i | 66%* | i | 36%*
CCCCn1c(C2CCCCC2)nc2cc3[nH]c(=O)c(C(C)C)nc3cc21 | i | -0.72 | i | -21 | i | i | · | · | ·
C=CCOc1ccc(/C=C(\C#N)C(=O)Nc2ccccn2)cc1 | i | 0.02 | i | -7 | i | i | · | · | ·
CCOC(=O)C1=C(C)N=c2s/c(=C\c3ccc(OCC(=O)O)cc3)c(=O)n2C1c1ccccc1 (stereo not drawn) | i | 1.9 | i | -11 | i | i | i | i | i
O=C(COC(=O)C1CCN(c2ccc(C(F)(F)F)cn2)CC1)c1ccccc1 | i | 0.77 | i | -7 | i | i | i | i | i
CC(=O)Nc1ccc([N+](=O)[O-])cn1 | -8.4* | -0.24 | i | -5 | i | i | i | i | i
CCOP(=O)(OCC)C(NC(=O)Nc1ccccc1)c1ccccc1 (stereo not drawn) | i | 0.71 | i | -9 | i | i | · | · | ·
CCc1cc2c(NCC3CCCO3)nc(C)nc2s1 (stereo not drawn) | i | 1 | i | -8 | i | i | · | · | ·
O=C(/C(=C\c1ccccc1)c1nc2ccccc2[nH]1)c1ccc(Cl)cc1 | i | -2 | i | -9 | i | i | · | · | ·
O=C(NCCc1cn2ccccc2n1)c1ccccc1F | i | 0.06 | i | -3 | i | i | · | · | ·
Cc1cc(C)c(S(=O)(=O)NCC(c2cccnc2)N2CCN(Cc3ccccc3)CC2)c(C)c1 (stereo not drawn) | i | -0.06 | i | -11 | i | i | · | · | ·
COc1ccc(Cn2nc(C)n(N(C)c3ncc(C(F)(F)F)cc3Cl)c2=O)cc1 | i | -0.52 | i | -5 | i | i | i | i | i
CCOc1ccc(NC(=O)CSc2nnc(C3CC3)n2C)cc1 | i | -1.1 | i | -5 | i | i | · | · | ·

Screening results from PubChem BioAssay.
